Experimental data taken from ChEMBL document CHEMBL1140313, “Potent inhibitors of subgenomic hepatitis C virus RNA replication through optimization of indole-N-acetamide allosteric inhibitors of the viral NS5B polymerase” (J Med Chem, 2005).

Tests used:
[1] = system: Huh-7; test: Effective concentration required to inhibit replication of subgenomic HCV RNA in HUH-7 cells in the presence of 10% fetal calf serum; format: functional, cell-based; conditions: Homo sapiens
Outline: (§1)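 Subgenomic HCV replicon in HUH-7 cells, run in medium with 10% fetal calf serum (a modification of Bartenschlager's method). EC50 was determined only for compounds giving >50% inhibition in an initial screen at a fixed 5 μM. Values are the arithmetic mean ± half-range or standard error of at least two independent determinations, or from a single experiment where noted.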

[2] = target: T1, RNA-directed RNA polymerase (Hepacivirus hominis, UniProt O39930); test: Inhibitory activity against by hepatitis C virus NS5B polymerase
T1 sequence (O39930 whole entry): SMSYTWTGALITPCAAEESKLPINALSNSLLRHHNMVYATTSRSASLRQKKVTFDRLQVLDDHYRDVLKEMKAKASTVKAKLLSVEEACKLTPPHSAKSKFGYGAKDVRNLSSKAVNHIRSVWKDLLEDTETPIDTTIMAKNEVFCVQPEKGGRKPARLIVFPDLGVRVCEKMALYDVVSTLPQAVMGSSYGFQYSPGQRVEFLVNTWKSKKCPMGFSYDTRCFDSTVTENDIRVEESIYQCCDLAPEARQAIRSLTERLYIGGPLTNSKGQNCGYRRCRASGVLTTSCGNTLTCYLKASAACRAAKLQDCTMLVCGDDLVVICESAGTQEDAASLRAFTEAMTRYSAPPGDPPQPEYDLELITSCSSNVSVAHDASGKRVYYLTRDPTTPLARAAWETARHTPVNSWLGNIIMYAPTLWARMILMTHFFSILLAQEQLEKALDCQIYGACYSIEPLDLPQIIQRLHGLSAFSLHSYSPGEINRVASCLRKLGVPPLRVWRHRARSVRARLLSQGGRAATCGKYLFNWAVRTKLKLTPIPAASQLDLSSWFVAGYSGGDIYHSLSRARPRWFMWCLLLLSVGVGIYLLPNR
Outline: (§2)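 Purified ΔC55 NS5B polymerase assayed with heterogenic template RNA. IC50 values come from a single experiment or are arithmetic means of multiple experiments, as footnoted; some were measured in duplicate.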

[3] = system: Huh-7; test: Effective concentration required to inhibit replication of subgenomic HCV RNA in HUH-7 cells; format: functional, cell-based; conditions: Homo sapiens; outline: as §1
[4] = target: T2, pregnane X receptor (PXR, NR1I2) (Homo sapiens, UniProt O75469); test: Inhibition of pregnane X receptor mediated activation of alkaline phosphatase reporter gene at 10 uM; format: functional
T2 sequence (O75469 whole entry): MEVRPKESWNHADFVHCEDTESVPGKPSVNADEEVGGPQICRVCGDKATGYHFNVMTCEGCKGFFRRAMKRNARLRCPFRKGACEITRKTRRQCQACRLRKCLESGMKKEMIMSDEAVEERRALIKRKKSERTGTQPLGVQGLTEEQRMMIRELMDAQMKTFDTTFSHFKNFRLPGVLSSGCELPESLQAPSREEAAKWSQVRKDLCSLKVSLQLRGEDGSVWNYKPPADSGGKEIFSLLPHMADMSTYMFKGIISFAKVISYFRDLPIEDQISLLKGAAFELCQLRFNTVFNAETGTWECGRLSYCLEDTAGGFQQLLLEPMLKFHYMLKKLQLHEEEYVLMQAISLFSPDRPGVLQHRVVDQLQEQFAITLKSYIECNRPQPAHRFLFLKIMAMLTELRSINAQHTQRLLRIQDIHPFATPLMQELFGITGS
Outline: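 HepG2 cells were cotransfected with a human PXR expression vector and a secreted alkaline phosphatase (SEAP) reporter driven by a synthetic PXR-responsive element. Cells were incubated 48 h with or without test compound, and SEAP activity was read with a commercial detection kit.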

[5] = Oral bioavailability in dog at a dose of 2 mg/kg; format: ADME, organism-based, Canis lupus familiaris; conditions: in vivo
Outline: (§3)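 Sprague-Dawley rats and male beagle dogs, dosed as trifluoroacetate salts (mg/kg; n = 3, some n = 2). Rat vehicle: iv 20% DMSO/[…] with po PEG-400, or iv 20% DMSO/80% saline with po 50% PEG-400/50% H2O. Dog vehicle: iv 20% DMSO/40% PEG-400/40% H2O, po PEG-400. Plasma levels measured by HPLC–MS/MS; noncompartmental analysis; terminal half-life from iv.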

[6] = Plasma half life following 0.5 mg/kg iv administration in dog
[7] = Plasma clearance in rat; format: ADME, organism-based; conditions: read-out: Clp; outline: as §3
[8] = Plasma clearance in dog; format: ADME, organism-based, Canis lupus familiaris; conditions: read-out: Clp; outline: as §3
[9] = Oral bioavailability in rat (dose 3 mg/kg); format: ADME, organism-based; conditions: in vivo; outline: as §3
[10] = Plasma half life following 3 mg/kg iv administration in rat; format: ADME, organism-based; set-up: dose 3 mg/kg, route intravenous; outline: as §3
[11] = target: T1, RNA-directed RNA polymerase; test: Inhibitory activity against hepatitis C virus NS5B polymerase enzyme; Range=6-9 nM; outline: as §2
[12] = system: Huh-7; test: Effective concentration required to inhibit replication of subgenomic HCV RNA in HUH-7 cells in the presence of 50% normal human serum; format: functional, cell-based
Outline: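 Subgenomic HCV replicon in HUH-7 cells run under high-serum conditions with 50% normal human serum in place of 10% fetal calf serum. EC50 values are the arithmetic mean ± half-range or standard error of at least two independent determinations.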

| Structure (SMILES) | EC50 [1] [nM] | IC50 [2] [nM] | EC50 [3] [nM] | further results |
| --- | --- | --- | --- | --- |
| CN(C)C(=O)Cn1c(-c2ccccc2)c(C2CCCCC2)c2ccc(C(=O)O)cc21 | 1500 |  |  |  |
| CN(C)C1CCN(C(=O)Cn2c(-c3ccccc3)c(C3CCCCC3)c3ccc(C(=O)O)cc32)C1 (stereo unspecified) |  | 71 | 700 |  |
| CN1CCCC(CN(C)C(=O)Cn2c(-c3cccc(F)c3)c(C3CCCCC3)c3ccc(C(=O)O)cc32)C1 (stereo unspecified) |  |  |  | inhibition at 10 µM [4]: 72% |
| CN1CCCC(CN(C)C(=O)Cn2c(-c3ccccc3)c(C3CCCC3)c3ccc(C(=O)O)cc32)C1 (stereo unspecified) |  | 47 | 400 |  |
| CN(C)C1CCN(C(=O)Cn2c(-c3ccccc3)c(C3CCCCC3)c3ccc(C(=O)O)cc32)CC1 | 300 | 41 |  | inhibition at 10 µM [4]: 14% |
| C=Cc1c(C2CCCCC2)c2ccc(C(=O)O)cc2n1CC(=O)N1CCC(N(C)C)CC1 | 2800 | 49 |  |  |
| CN1CCCC(CN(C)C(=O)Cn2c(-c3ccccc3)c(C3CCCCC3)c3ccc(C(=O)O)cc32)C1 (stereo unspecified) |  | 18 | 300 | inhibition at 10 µM [4]: 10%; bioavailability [5]: 28%; half-life [6]: 72 min; clearance [7]: 51 mL/min/kg; clearance [8]: 22 mL/min/kg; bioavailability [9]: 1.9%; half-life [10]: 90 min |
| CN(C)C1CCN(C(=O)Cn2c(-c3ccccc3)c(C3CCCCC3)c3cc(C(=O)O)ccc32)C1 (stereo unspecified) |  | 244 | 5000 |  |
| CN1CCN(C(=O)Cn2c(-c3ccccc3)c(C3CCCC3)c3ccc(C(=O)O)cc32)CC1 |  | 68 | 800 |  |
| CN(C)Cc1cccc(-c2c(C3CCCCC3)c3ccc(C(=O)O)cc3n2CC(=O)N(C)C)c1 | 3300 | 147 |  |  |
| CN1CCN(C(=O)Cn2c(-c3ccccc3)c(C3CCCCC3)c3ccc(C(=O)O)cc32)CC1 |  | 39 | 500 |  |
| CCN(CC)C1CCN(C(=O)Cn2c(-c3ccc(OC)cc3)c(C3CCCCC3)c3ccc(C(=O)O)cc32)CC1 | 144 |  |  | IC50 [11]: 9 nM; EC50 [12]: 422 nM |
| CN1CCN(C(=O)Cn2c(-c3ccc(Cl)cc3)c(C3CCCCC3)c3ccc(C(=O)O)cc32)CC1 |  | 12 | 300 |  |
| O=C(O)c1ccc2c(c1)c(C1CCCCC1)c(-c1ccccc1)n2CC(=O)N1CCS(=O)(=O)CC1 |  |  | > 5000 |  |
| CN(C)C1CCN(C(=O)Cn2c(-c3ccc(Cl)cc3)c(C3CCCCC3)c3ccc(C(=O)O)cc32)CC1 |  |  |  | inhibition at 10 µM [4]: 15% |
| COc1ccc(-c2c(C3CCCCC3)c3ccc(C(=O)O)cc3n2CC(=O)N2CCC(N(C)C)CC2)cc1 | 158 |  |  | IC50 [11]: 9 nM; EC50 [12]: 677 nM |
| CN(C)C(=O)Cn1c(-c2ccoc2)c(C2CCCCC2)c2ccc(C(=O)O)cc21 | 800 | 31 |  |  |
| CC(C)N(C)C(=O)Cn1c(-c2ccc(Cl)cc2)c(C2CCCCC2)c2ccc(C(=O)O)cc21 |  | 11 | 900 |  |
| CN(C)C1CCN(C(=O)Cn2c(-c3ccccc3)c(C3CCCC3)c3ccc(C(=O)O)cc32)C1 (stereo unspecified) |  | 78 | 1500 |  |
| CN(C)C(=O)CN(C)C(=O)Cn1c(-c2ccc(Cl)cc2)c(C2CCCCC2)c2ccc(C(=O)O)cc21 |  | 17 | 1100 |  |
| CS(=O)(=O)N1CCN(C(=O)Cn2c(-c3ccc(Cl)cc3)c(C3CCCCC3)c3ccc(C(=O)O)cc32)CC1 |  | 7 | 500 |  |
| CCc1c(C2CCCCC2)c2ccc(C(=O)O)cc2n1CC(=O)N1CCC(N(C)C)CC1 |  | 283 |  |  |
| CN(C)C(=O)CN(C)C(=O)Cn1c(-c2ccccc2)c(C2CCCC2)c2ccc(C(=O)O)cc21 |  |  | > 5000 |  |
| CC(C)N(C)C(=O)Cn1c(-c2ccccc2)c(C2CCCCC2)c2ccc(C(=O)O)cc21 |  | 62 | 1600 |  |
| CN1CCN(C(=O)Cn2c(-c3ccccc3)c(C3CCCCC3)c3cc(C(=O)O)ccc32)CC1 |  | 448 | 3500 |  |
| CN(C)C1CCN(C(=O)Cn2c(C3=CCCCC3)c(C3CCCCC3)c3ccc(C(=O)O)cc32)CC1 | 400 | 18 |  |  |
| CC(C)N(C)C(=O)Cn1c(-c2ccccc2)c(C2CCCCC2)c2cc(C(=O)O)ccc21 |  |  | > 5000 |  |
| CS(=O)(=O)N1CCN(C(=O)Cn2c(-c3ccccc3)c(C3CCCCC3)c3ccc(C(=O)O)cc32)CC1 |  | 19 | 900 |  |

| Structure (SMILES) | EC50 [1] [nM] | IC50 [2] [nM] | EC50 [3] [nM] | further results |
| --- | --- | --- | --- | --- |
| O=C(O)c1ccc2c(C3CCCCC3)c(-c3ccoc3)n(CC(=O)N3CCC(N4CCC4)CC3)c2c1 | 199 |  |  | IC50 [11]: 9 nM; EC50 [12]: 633 nM |
| O=C(Cn1c(-c2ccc(Cl)cc2)c(C2CCCCC2)c2ccc(C(=O)O)cc21)NCC1CC1 |  | 8 | 1400 |  |
| CC(C)N(C)Cc1cccc(-c2c(C3CCCCC3)c3ccc(C(=O)O)cc3n2CC(=O)N(C)C)c1 | 1100 | 78 |  |  |
| O=C(O)c1ccc2c(C3CCCCC3)c(-c3ccc(Cl)cc3)n(CC(=O)N3CCS(=O)(=O)CC3)c2c1 |  | 11 | 900 |  |
| CN(C)C(=O)Cn1c(-c2cccnc2)c(C2CCCCC2)c2ccc(C(=O)O)cc21 | 13000 | 332 |  |  |
| CN(C)Cc1ccc(-c2c(C3CCCCC3)c3ccc(C(=O)O)cc3n2CC(=O)N(C)C)cc1 | 17600 | 920 |  |  |
| O=C(Cn1c(-c2ccccc2)c(C2CCCCC2)c2ccc(C(=O)O)cc21)NCC1CC1 |  | 63 | 1300 |  |
| CN1CCCC(CN(C)C(=O)Cn2c(-c3ccccc3)c(C3CCCCC3)c3cc(C(=O)O)ccc32)C1 (stereo unspecified) |  |  | > 5000 |  |
| CN(C)C1CCN(C(=O)Cn2c(C3CCCCC3)c(C3CCCCC3)c3ccc(C(=O)O)cc32)CC1 | 4000 | 72 |  |  |
| CN(C)C(=O)Cn1c(-c2cccc(CN3CCCC(F)(F)C3)c2)c(C2CCCCC2)c2ccc(C(=O)O)cc21 | 600 | 18 |  |  |
| O=C(O)c1ccc2c(C3CCCC3)c(-c3ccccc3)n(CC(=O)N3CCS(=O)(=O)CC3)c2c1 |  |  | > 5000 |  |
| CN(C)C(=O)CN(C)C(=O)Cn1c(-c2ccccc2)c(C2CCCCC2)c2ccc(C(=O)O)cc21 |  | 98 | 1900 |  |
| CN(C)C1CCN(C(=O)Cn2c(-c3cccc(F)c3)c(C3CCCCC3)c3ccc(C(=O)O)cc32)CC1 |  |  |  | inhibition at 10 µM [4]: 10% |
| CCN(CC)CC1CN(C(=O)Cn2c(-c3ccc(OC)cc3)c(C3CCCCC3)c3ccc(C(=O)O)cc32)CCO1 (stereo unspecified) | 152 |  |  | IC50 [11]: 9 nM; EC50 [12]: 376 nM |
| CC(C)N(C)C(=O)Cn1c(-c2ccccc2)c(C2CCCC2)c2ccc(C(=O)O)cc21 |  |  | > 5000 |  |
| CN(C)C(=O)Cn1c(-c2ccncc2)c(C2CCCCC2)c2ccc(C(=O)O)cc21 | 6700 | 134 |  |  |
| C#Cc1c(C2CCCCC2)c2ccc(C(=O)O)cc2n1CC(=O)N1CCC(N(C)C)CC1 |  | 228 |  |  |
| CN(C)C(=O)CN(C)C(=O)Cn1c(-c2ccccc2)c(C2CCCCC2)c2cc(C(=O)O)ccc21 |  |  | > 5000 |  |
| O=C(O)c1ccc2c(C3CCCCC3)c(-c3ccccc3)n(CC(=O)N3CCS(=O)(=O)CC3)c2c1 |  | 43 | 1600 |  |
| CN1CCCC(CN(C)C(=O)Cn2c(-c3ccc(Cl)cc3)c(C3CCCCC3)c3ccc(C(=O)O)cc32)C1 (stereo unspecified) |  | 12 | 300 | inhibition at 10 µM [4]: 92% |
| O=C(Cn1c(-c2ccccc2)c(C2CCCCC2)c2cc(C(=O)O)ccc21)NCC1CC1 |  |  | > 5000 |  |
| CN(C)Cc1cc(-c2c(C3CCCCC3)c3ccc(C(=O)O)cc3n2CC(=O)N(C)C)ccc1Cl | 2700 | 78 |  |  |
| CS(=O)(=O)N1CCN(C(=O)Cn2c(-c3ccccc3)c(C3CCCC3)c3ccc(C(=O)O)cc32)CC1 |  |  | > 5000 |  |
| CS(=O)(=O)N1CCN(C(=O)Cn2c(-c3ccccc3)c(C3CCCCC3)c3cc(C(=O)O)ccc32)CC1 |  |  | > 5000 |  |
| O=C(Cn1c(-c2ccccc2)c(C2CCCC2)c2ccc(C(=O)O)cc21)NCC1CC1 |  |  | > 5000 |  |
| COc1ccc(-c2c(C3CCCCC3)c3ccc(C(=O)O)cc3n2CC(=O)N(C)C)cn1 | 1800 | 69 |  |  |
| CN(C)C1CCN(C(=O)Cn2c(-c3ccc(Cl)cc3)c(C3CCCCC3)c3ccc(C(=O)O)cc32)C1 (stereo unspecified) |  | 13 | 200 |  |
